Format in all cases: ADME, organism-based
Data set [1] can be described thus: AUC in rat at 0.5 mg/kg, iv. Also noted: dose 0.5 mg/kg, route intravenous. The settings on record: plasma. Put shortly: (§1)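 Rats given 0.5 mg/kg iv and 10 mg/kg po. The iv plasma values are the mean from three rats; the po plasma values come from a single rat.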
A short description of data set [2]: AUC in rat at 10 mg/kg, po. Further details: dose 10 mg/kg, route oral. The settings on record: plasma. In a few lines:
as §1

Data set [3] can be described thus: Oral bioavailability in rat at 10 mg/kg. The settings on record: in vivo. Put shortly:
as §1

One may read the AUC as the area under the concentration-time curve, a measure of exposure. Low values mean low exposure, high ones high exposure. As usually defined, the bioavailability is the share of a dose that reaches the circulation, judged against a reference dose that is usually intravenous. The low end stands for little systemic uptake, the high end for much systemic uptake.

With `CN1CCC(C(=O)Nc2cc3cc[nH]c(=O)c3cc2Cl)CC1`, the AUC in data set [1] amounted to 127 ng·h/mL; in data set [2], 1780 ng·h/mL. Moreover, the bioavailability in data set [3] turned out to be 70%.

On to `O=C(Nc1cc2cc[nH]c(=O)c2cc1Cl)C1CCNCC1`, for which the figures for the AUC in data set [1] and in data set [2] were 161 ng·h/mL and 141 ng·h/mL, respectively. Besides, the bioavailability in data set [3] turned out to be 4.4%.

As to `N[C@H]1CC[C@@H](C(=O)Nc2cc3cc[nH]c(=O)c3cc2Cl)CC1`, the AUC in data set [1] is 119 ng·h/mL; in data set [2] it was 338 ng·h/mL. For the same compound, in data set [3], the bioavailability turned out to be 20%.

The values are drawn from ChEMBL document CHEMBL1221307, “Substituted 2H-isoquinolin-1-ones as potent Rho-kinase inhibitors: part 2, optimization for blood pressure reduction in spontaneously hypertensive rats” (Bioorg Med Chem Lett, 2010).
